ChEMBL document CHEMBL4706727, “Discovery of 2,4-1H-Imidazole Carboxamides as Potent and Selective TAK1 Inhibitors” (ACS Med Chem Lett, 2021)
Converted amounts (≈) assume the structure as drawn. The source made the active and inactive calls.

Assays:
TAK1/TAB1 = TAK1/TAB1 (Homo sapiens, UniProt O43318); experiment: Inhibition of recombinant human full-length His-tagged TAK1-TAB1 fusion protein (437 to 504 residues) expressed in baculovirus expression system using fluorescein-MAP2K1 as substrate preincubated for 30 mins followed by substrate addition and measured after 60 mins in presence of ATP by lanthascreen TR-FRET assay
[1] = Apparent permeability across apical to basolateral side in human Caco-2 cells at 2 uM after 2 hrs by LC/MS-MS analysis; format: ADME, cell-based
[2] = Half life in CD-1 mouse liver S9 fraction at 1 uM measured up to 60 mins in presence of NADPH by LC-MS analysis; format: ADME, subcellular
[3] = Aqueous solubility of compound in pH 7.4 PBS buffer measured after 24 hrs by HPLC-UV analysis; format: physicochemical
HCT-15 = experiment: Cytotoxicity against TNFalpha-induced human HCT-15 cells assessed as reduction in cell viability up to 10 uM preincubated for 2 hrs followed by TNFalpha stimulation and measured after 72 hrs by celltiter-glo assay; format: functional, cell-based; settings: dose microM <=10, time 74.0 hrs
[4] = Apparent permeability across basolateral to apical side in human Caco-2 cells at 2 uM after 2 hrs by LC/MS-MS analysis; format: ADME, cell-based
[5] = Half life in rat liver S9 fraction at 1 uM measured up to 60 mins in presence of NADPH by LC-MS analysis; format: ADME, subcellular
[6] = Half life in human liver S9 fraction at 1 uM measured up to 60 mins in presence of NADPH by LC-MS analysis; format: ADME, subcellular
[7] = target: Phosphatidylinositol 4-phosphate 5-kinase type-1 gamma (Homo sapiens) (UniProt O60331); experiment: Inhibition wild type human partial length PIP5K1C (M1 to T668 residues) expressed in mammalian expression system at 10 uM by Kinomescan method relative to control; settings: dose 1.0 µM, in the assay text read “at 1 uM” for “at 10 uM”
[8] = target: T1, Phosphatidylinositol 4,5-bisphosphate 3-kinase catalytic subunit delta isoform (Homo sapiens) (UniProt O00329); experiment: Inhibition of wild-type human partial length PIK3CD (R108 to Q1044 residues) expressed in mammalian expression system at 10 uM by Kinomescan method relative to control; settings: dose 1.0 µM, in the assay text read “at 1 uM” for “at 10 uM”
T1 sequence (whole entry): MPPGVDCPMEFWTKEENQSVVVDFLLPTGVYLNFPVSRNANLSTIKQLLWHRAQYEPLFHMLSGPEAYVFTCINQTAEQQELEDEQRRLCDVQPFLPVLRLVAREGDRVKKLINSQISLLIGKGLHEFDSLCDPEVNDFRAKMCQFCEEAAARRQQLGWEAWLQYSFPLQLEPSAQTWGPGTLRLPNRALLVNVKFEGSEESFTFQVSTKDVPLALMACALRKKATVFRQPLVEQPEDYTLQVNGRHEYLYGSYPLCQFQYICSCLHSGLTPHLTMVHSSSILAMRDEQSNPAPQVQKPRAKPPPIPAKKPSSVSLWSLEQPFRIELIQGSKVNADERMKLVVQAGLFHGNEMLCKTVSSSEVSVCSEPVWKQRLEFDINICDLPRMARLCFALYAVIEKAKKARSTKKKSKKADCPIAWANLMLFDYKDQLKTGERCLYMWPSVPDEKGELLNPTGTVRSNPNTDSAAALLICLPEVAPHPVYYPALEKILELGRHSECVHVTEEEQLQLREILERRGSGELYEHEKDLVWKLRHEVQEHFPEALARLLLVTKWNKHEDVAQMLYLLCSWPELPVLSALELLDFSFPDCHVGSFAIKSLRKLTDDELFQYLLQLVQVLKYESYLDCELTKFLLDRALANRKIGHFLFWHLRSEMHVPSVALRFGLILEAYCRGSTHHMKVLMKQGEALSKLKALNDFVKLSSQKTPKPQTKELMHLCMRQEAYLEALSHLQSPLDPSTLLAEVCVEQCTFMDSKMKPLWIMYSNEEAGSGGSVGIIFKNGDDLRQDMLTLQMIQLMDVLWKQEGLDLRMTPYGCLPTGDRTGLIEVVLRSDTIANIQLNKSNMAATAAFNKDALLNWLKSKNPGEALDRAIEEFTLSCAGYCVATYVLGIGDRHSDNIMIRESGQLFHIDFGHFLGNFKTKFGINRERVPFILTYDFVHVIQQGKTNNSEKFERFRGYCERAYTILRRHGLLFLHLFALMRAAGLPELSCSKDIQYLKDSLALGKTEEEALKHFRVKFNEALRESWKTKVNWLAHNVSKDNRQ

[9] = target: Serine/threonine-protein kinase 32A (Homo sapiens) (UniProt Q8WU08); experiment: Inhibition of wild-type human full-length YANK1 (M1 to L396 residues) expressed in mammalian expression system at 10 uM by Kinomescan method relative to control
How it was run: (§1)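 Single-concentration screen at 10 μM across a 468-kinase KINOMEscan panel (453 human, 403 wild-type kinases). Binding to each kinase was read out as percent inhibition relative to control, with >65% taken as the inhibition cutoff.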

[10] = tested on: Tyrosine-protein kinase ABL1 (Homo sapiens), P00519 [H396P]; experiment: Inhibition of human ABL1 H396P mutant (S229 to K512 residues) expressed in mammalian expression system at 10 uM by kinomescan method relative to control; how it was run: as §1
[11] = Efflux ratio of apparent permeability across basolateral to apical side over apical to basolateral side in human Caco-2 cells at 2 uM after 2 hrs by LC/MS-MS analysis; format: ADME, cell-based
[12] = target: T2, Mitogen-activated protein kinase kinase kinase 7 (Homo sapiens, UniProt O43318); experiment: Binding affinity to wild-type human partial length TAK1 (M1 to Q303 residues) expressed in mammalian expression system by Kinomescan method
T2 sequence (O43318 whole entry): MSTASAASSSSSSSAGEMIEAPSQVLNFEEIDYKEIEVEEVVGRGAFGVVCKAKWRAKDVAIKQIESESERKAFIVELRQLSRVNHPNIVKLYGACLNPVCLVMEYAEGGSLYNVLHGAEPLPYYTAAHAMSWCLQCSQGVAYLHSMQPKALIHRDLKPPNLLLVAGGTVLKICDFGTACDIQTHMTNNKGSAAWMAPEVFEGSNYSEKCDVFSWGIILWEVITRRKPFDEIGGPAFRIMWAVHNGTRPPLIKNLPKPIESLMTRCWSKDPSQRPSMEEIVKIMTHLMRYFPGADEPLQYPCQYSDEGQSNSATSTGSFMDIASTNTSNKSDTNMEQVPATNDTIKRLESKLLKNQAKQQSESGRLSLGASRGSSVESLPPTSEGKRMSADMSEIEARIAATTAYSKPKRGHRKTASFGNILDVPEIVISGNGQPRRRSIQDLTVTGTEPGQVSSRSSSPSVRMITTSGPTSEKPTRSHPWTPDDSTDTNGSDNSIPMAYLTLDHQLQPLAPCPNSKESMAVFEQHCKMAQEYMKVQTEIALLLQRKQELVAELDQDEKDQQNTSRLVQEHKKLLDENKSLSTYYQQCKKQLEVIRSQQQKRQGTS
How it was run: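 Dissociation constant for TAK1 binding measured on the KdELECT platform.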

[13] = target: Eukaryotic translation initiation factor 2-alpha kinase 1 (Homo sapiens) (UniProt Q9BQI3); experiment: Inhibition of wild-type human partial length EIF2AK1 (Q147 to E603 residues) expressed in mammalian expression system at 10 uM by Kinomescan method relative to control; how it was run: as §1
[14] = target: Activated CDC42 kinase 1 (Homo sapiens) (UniProt Q07912); experiment: Inhibition of wild-type human partial length TNK2 (S159 to D474 residues) expressed in bacterial expression system at 10 uM by Kinomescan method relative to control; how it was run: as §1
Chain of Activated CDC42 kinase 1 (Homo sapiens) (Q07912 whole entry, looked up, the tested form may be a part): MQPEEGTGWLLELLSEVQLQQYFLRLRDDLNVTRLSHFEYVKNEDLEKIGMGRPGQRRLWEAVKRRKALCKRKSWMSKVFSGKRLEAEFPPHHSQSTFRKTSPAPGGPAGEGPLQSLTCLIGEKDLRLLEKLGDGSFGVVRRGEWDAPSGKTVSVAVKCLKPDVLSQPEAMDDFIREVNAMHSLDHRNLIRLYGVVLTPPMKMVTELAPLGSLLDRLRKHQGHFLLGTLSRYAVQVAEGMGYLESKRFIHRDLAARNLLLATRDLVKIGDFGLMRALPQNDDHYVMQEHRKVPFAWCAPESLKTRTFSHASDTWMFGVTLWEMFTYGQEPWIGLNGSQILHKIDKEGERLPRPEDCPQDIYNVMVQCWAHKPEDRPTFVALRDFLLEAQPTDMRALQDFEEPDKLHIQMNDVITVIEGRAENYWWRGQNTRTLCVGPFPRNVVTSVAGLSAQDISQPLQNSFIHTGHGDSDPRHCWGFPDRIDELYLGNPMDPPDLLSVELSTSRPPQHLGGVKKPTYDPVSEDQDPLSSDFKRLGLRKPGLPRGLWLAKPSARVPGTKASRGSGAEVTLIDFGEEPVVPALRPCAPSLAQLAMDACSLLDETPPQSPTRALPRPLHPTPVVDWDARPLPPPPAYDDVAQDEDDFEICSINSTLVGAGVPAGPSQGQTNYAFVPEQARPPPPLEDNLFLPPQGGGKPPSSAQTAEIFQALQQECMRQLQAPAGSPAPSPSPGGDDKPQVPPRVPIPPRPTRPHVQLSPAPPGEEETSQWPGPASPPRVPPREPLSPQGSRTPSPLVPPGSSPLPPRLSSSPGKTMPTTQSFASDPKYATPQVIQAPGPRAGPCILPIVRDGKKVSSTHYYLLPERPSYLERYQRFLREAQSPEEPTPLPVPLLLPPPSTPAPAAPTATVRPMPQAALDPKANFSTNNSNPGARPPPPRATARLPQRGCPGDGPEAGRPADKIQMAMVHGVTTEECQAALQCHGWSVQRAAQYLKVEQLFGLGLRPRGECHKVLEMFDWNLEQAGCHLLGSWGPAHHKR

Chain of TAK1/TAB1 (Q15750 whole entry, one chain of several, the tested form may be a part): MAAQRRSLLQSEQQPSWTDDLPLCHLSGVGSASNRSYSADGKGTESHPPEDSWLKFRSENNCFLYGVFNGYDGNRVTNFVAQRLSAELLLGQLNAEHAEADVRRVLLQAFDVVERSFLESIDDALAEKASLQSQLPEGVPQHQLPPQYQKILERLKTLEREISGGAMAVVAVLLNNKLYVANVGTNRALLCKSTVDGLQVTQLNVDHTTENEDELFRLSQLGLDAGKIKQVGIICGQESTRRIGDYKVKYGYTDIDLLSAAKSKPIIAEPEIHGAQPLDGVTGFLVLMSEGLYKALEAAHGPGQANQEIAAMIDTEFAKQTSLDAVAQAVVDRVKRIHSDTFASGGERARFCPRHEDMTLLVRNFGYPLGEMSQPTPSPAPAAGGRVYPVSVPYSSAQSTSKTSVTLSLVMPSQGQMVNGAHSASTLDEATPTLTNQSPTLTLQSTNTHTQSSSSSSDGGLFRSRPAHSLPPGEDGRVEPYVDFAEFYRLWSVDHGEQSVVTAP
Chain of Eukaryotic translation initiation factor 2-alpha kinase 1 (Homo sapiens) (Q9BQI3 whole entry, the tested form may be a part): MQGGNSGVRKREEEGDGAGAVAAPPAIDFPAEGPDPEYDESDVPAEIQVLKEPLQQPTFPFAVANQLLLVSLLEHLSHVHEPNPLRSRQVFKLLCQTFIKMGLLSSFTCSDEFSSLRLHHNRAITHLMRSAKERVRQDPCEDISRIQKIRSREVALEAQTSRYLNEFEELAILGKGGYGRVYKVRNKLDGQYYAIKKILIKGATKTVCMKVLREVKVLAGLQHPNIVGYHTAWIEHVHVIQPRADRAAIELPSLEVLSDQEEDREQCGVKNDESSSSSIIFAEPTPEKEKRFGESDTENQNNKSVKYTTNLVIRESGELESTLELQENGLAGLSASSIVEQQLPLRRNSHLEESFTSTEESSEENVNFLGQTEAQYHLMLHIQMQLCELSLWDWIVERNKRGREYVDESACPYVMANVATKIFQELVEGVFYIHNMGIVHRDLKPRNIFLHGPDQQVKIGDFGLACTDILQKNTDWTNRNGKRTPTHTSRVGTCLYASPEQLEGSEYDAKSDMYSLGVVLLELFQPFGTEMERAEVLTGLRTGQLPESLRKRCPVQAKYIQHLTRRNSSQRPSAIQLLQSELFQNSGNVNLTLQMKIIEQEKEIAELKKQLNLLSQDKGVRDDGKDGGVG
Chain of Serine/threonine-protein kinase 32A (Homo sapiens) (Q8WU08 whole entry, the tested form may be a part): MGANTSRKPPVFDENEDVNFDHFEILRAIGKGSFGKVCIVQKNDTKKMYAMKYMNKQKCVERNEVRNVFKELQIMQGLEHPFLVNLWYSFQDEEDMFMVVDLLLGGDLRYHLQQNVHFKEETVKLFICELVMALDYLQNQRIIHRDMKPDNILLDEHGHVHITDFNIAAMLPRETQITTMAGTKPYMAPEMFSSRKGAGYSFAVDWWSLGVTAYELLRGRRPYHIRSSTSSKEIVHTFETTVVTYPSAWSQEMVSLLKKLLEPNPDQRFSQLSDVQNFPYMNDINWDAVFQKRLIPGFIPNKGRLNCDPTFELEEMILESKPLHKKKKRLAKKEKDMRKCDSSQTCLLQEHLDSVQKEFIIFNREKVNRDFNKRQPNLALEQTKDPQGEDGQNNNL
Chain of Phosphatidylinositol 4-phosphate 5-kinase type-1 gamma (Homo sapiens) (O60331 whole entry, the tested form may be a part, canonical isoform): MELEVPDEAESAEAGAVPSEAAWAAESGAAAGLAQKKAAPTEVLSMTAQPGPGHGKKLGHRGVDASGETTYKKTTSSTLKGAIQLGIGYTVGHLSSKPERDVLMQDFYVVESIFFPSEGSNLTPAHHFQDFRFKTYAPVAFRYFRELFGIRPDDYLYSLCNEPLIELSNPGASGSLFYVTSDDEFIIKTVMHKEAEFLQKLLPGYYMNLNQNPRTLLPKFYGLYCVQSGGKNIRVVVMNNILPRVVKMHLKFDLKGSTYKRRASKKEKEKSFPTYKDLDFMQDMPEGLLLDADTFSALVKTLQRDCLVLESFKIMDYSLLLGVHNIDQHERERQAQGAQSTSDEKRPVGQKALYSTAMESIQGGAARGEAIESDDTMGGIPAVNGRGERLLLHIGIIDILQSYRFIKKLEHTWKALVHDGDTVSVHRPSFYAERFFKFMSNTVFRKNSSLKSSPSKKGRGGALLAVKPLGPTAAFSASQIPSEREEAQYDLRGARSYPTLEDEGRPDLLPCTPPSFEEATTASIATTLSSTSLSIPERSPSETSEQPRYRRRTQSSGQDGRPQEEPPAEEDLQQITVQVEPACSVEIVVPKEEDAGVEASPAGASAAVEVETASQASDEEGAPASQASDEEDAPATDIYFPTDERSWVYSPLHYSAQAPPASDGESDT

Structure (SMILES) | IC50 (TAK1/TAB1) [nM] | also measured
CNC(=O)C(C(C)C)N(Cc1ccccc1OC(F)F)C(=O)c1c[nH]c(C(=O)N2CCCC2)n1 (stereo not drawn) | > 10000 | –
CNC(=O)CN(Cc1c(Cl)cccc1OC(F)F)C(=O)c1c[nH]c(C(=O)N2CCCC2)n1 | > 10000 | –
CNC(=O)CN(Cc1ccccc1OC(F)F)C(=O)c1c[nH]c(C(=O)N2CCCC2C)n1 (stereo not drawn) | 5700 | –
CNC(=O)[C@H](C)N(Cc1ccccc1OC(F)F)C(=O)c1c[nH]c(C(=O)N2CCCC2)n1 | 4500 | –
CNC(=O)CN(Cc1ccccc1OC(F)F)C(=O)c1cc(C(=O)N2CCCC2)[nH]n1 | 59000 | –
CCNC(=O)c1cc(C(=O)N(CC(=O)NC)Cc2ccccc2OC(F)F)c[nH]1 | > 100000 | –
CNC(=O)CN(Cc1c(F)cccc1OC(F)F)C(=O)c1c[nH]c(C(=O)N2CCCC2)n1 | > 10000 | –
CNC(=O)CN(Cc1cc(Cl)ccc1OC(F)F)C(=O)c1c[nH]c(C(=O)N2CCCC2)n1 | > 10000 | –
CNC(=O)CN(Cc1ccccc1OC(F)F)C(=O)c1c[nH]c(C(=O)N(C)C)c1 | 26000 | –
CNC(=O)CN(Cc1ccccc1OC(F)F)C(=O)c1c[nH]c(C(=O)N2CCCC2)n1 | – | Papp A→B at 2 h, 2 µM [1]: 1 ×10⁻⁶ cm/s; half-life at 1 µM [2]: > 120 min; inhibition [9]: > 65%; solubility at 24 h [3]: 30 µM (≈ 13.1 µg/mL); inhibition [10]: > 65%; efflux ratio at 2 h, 2 µM [11]: 20; Papp B→A at 2 h, 2 µM [4]: 20 ×10⁻⁶ cm/s; half-life at 1 µM [5]: > 120 min; Kd [12]: 55 nM; half-life at 1 µM [6]: > 120 min; inhibition [13]: > 65%; inhibition [14]: > 65%
CNC(=O)CN(Cc1ccccc1OC(F)F)C(=O)c1c[nH]c(C(=O)N2CCC(OC)C2)n1 (stereo not drawn) | > 10000 | –
CNC(=O)CN(C(=O)c1c[nH]c(C(=O)N2CCCC2)n1)C(C)c1ccccc1OC(F)F (stereo not drawn) | > 10000 | –
CNC(=O)CN(Cc1cccc(OC(F)F)c1)C(=O)c1c[nH]c(C(=O)N2CCCC2)n1 | > 10000 | –
CNC(=O)CN(Cc1ccccc1)C(=O)c1c[nH]c(C(=O)N2CCCC2)n1 | > 10000 | –
CNC(=O)CN(Cc1ccccc1OC(F)F)C(=O)c1c[nH]c(C(=O)N2CCC(NC(C)=O)C2)n1 (stereo not drawn) | > 10000 | –
CNC(=O)CN(Cc1ccccc1OC(F)F)C(=O)c1cc(C(=O)N2CCCC2)n(C)c1 | > 100000 | –
CNC(=O)CN(Cc1cc(F)ccc1OC(F)F)C(=O)c1c[nH]c(C(=O)N2CCCC2)n1 | > 10000 | –
CNC(=O)CN(Cc1cccc(OC)c1OC(F)F)C(=O)c1c[nH]c(C(=O)N2CCCC2)n1 | > 10000 | –
CNC(=O)CN(Cc1ccc(OC)cc1OC(F)F)C(=O)c1c[nH]c(C(=O)N2CCCC2)n1 | > 10000 | –

Second part, led by results:

IC50 (TAK1/TAB1) [nM] | Structure (SMILES) | also measured
1800 | CNC(=O)CN(Cc1ccccc1OC(F)F)C(=O)c1c[nH]c(C(=O)N2CCCCC2)c1 | –
2600 | CCOc1ccccc1CN(CC(=O)NC)C(=O)c1c[nH]c(C(=O)N2CCCC2)c1 | –
2900 | CNC(=O)CN(Cc1ccccc1OC(F)F)C(=O)c1c[nH]c(C(=O)N2CCCCCC2)n1 | –
2 | CNC(=O)[C@@H](C)N(Cc1ccccc1OC(F)F)C(=O)c1c[nH]c(C(=O)N2Cc3ccc(C(N)=O)cc3C2)n1 | Papp A→B at 2 h, 2 µM [1]: 0.1 ×10⁻⁶ cm/s; half-life at 1 µM [2]: 29 min; solubility at 24 h [3]: 5 µM (≈ 2.7 µg/mL); Activity (HCT-15): inactive; Papp B→A at 2 h, 2 µM [4]: 6 ×10⁻⁶ cm/s; half-life at 1 µM [5]: 19 min; half-life at 1 µM [6]: 24 min
1200 | CNC(=O)CN(Cc1ccccc1OC(F)F)C(=O)c1c[nH]c(C(=O)N2CCCCC2)n1 | –
500 | CNC(=O)C(C)N(Cc1ccccc1OC(F)F)C(=O)c1c[nH]c(C(=O)N2CCCC2)n1 (stereo not drawn) | –
10 | Nc1ncc(-c2cnn([C@H]3CC[C@H](O)CC3)c2)c2c(Cl)c(-c3cccc4nnsc34)oc12 | –
5 | CNC(=O)CN(Cc1ccccc1OC(F)F)C(=O)c1c[nH]c(C(=O)N2Cc3ccc(C(N)=O)cc3C2)n1 | inhibition [7]: > 65%; inhibition [8]: > 65%
1300 | CNC(=O)CN(Cc1ccccc1OC(F)F)C(=O)c1c[nH]c(C(=O)N2CCCC2)c1 | –
3200 | O=C(c1c[nH]c(C(=O)N2CCCC2)c1)N(Cc1ncco1)Cc1ccccc1OC(F)F | –
1700 | CC(C)NC(=O)CN(Cc1ccccc1OC(F)F)C(=O)c1c[nH]c(C(=O)N2CCCC2)c1 | –
900 | CNC(=O)CN(Cc1ccccc1OC(F)F)C(=O)c1c[nH]c(C(=O)N2CCC(C)C2)n1 (stereo not drawn) | –
2300 | CNC(=O)CN(Cc1ccccc1OC(F)F)C(=O)c1c[nH]c(C(=O)N2CCC(c3ccccc3)C2)n1 (stereo not drawn) | –
3400 | CNC(=O)CN(Cc1ccccc1OC(F)F)C(=O)c1c[nH]c(C(=O)N2CC3CCCCC3C2)n1 (stereo not drawn) | –
300 | CNC(=O)[C@@H](C)N(Cc1ccccc1OC(F)F)C(=O)c1c[nH]c(C(=O)N2CCCC2)n1 | –
900 | NC(=O)CN(Cc1ccccc1OC(F)F)C(=O)c1c[nH]c(C(=O)N2CCCC2)c1 | –
1000 | CCC(C(=O)NC)N(Cc1ccccc1OC(F)F)C(=O)c1c[nH]c(C(=O)N2CCCC2)n1 (stereo not drawn) | –
2600 | CNC(=O)CN(Cc1ccccc1OC(F)F)C(=O)c1c[nH]c(C(=O)N2CCC2)n1 | –
300 | CNC(=O)CN(Cc1ccccc1OC(F)F)C(=O)c1c[nH]c(C(=O)N2Cc3ccccc3C2)n1 | –
1800 | CNC(=O)CN(Cc1cccc2[nH]ccc12)C(=O)c1c[nH]c(C(=O)N2CCCC2)c1 | –
3400 | CNC(=O)CN(Cc1cccc2c1OCCCO2)C(=O)c1c[nH]c(C(=O)N2CCCC2)c1 | –
2800 | CNC(=O)CN(Cc1ccccc1OC)C(=O)c1c[nH]c(C(=O)N2CCCC2)c1 | –
3500 | CN(Cc1ccccc1OC(F)F)C(=O)c1c[nH]c(C(=O)N2CCCC2)c1 | –
1200 | CNC(=O)CN(Cc1ccccc1OC(F)F)C(=O)c1c[nH]c(C(=O)N2CCC(F)C2)n1 (stereo not drawn) | –
